Laboratory results taken from ChEMBL document CHEMBL1157689, “Synthesis and anti-HIV evaluation of water-soluble calixarene-based bithiazolyl podands” (Bioorg Med Chem, 2010).

How the values were obtained:
[1] = system: Human immunodeficiency virus 1; test: Antiviral activity against HIV1 3B infected in human MT4 cells assessed as protection from virus-induced cytopathogenicity by MTT assay; type: functional, organism-based; conditions: Human immunodeficiency virus 1, 3B
Procedure, shortened: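 HIV-1 IIIB replication in MT4 cells followed by virus-induced cytopathogenic effect. IC50 is the concentration protecting 50% of infected cells against cytopathogenicity. Values are averages of at least two or three separate experiments.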

[2] = Cytotoxicity against human CEM-SS cells by MTT assay; type: cell-based
Procedure, shortened: (§1)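 Uninfected CEM-SS, MT4 or PBMC cells exposed to compound, up to 100 μM for most compounds. CC50 is the concentration causing 50% death of uninfected cells. Values are averages of at least two or three separate experiments.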

[3] = Cytotoxicity against human PBMC by MTT assay; type: cell-based; procedure, shortened: as §1
[4] = Selectivity index, ratio of CC50 for human CEM-SS cells to IC50 for HIV1 LAI infected in human CEM-SS cells; type: functional
Procedure, shortened: (§2)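 Selectivity index calculated as CC50/IC50 for each cell system: CEM-SS/HIV-1 LAI, MT4/HIV-1 IIIB, PBMC/HIV-1 Bal.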

[5] = Selectivity index, ratio of CC50 for human MT4 cells to IC50 for HIV1 3B infected in human MT4 cells; type: functional; procedure, shortened: as §2
[6] = system: Human immunodeficiency virus 1; test: Antiviral activity against HIV1 BaL infected in human PBMC assessed as inhibition of viral replication by reverse transcriptase activity measurement; conditions: Human immunodeficiency virus 1, BaL
[7] = Selectivity index, ratio of CC50 for human PBMC to IC50 for HIV1 BaL infected in human PBMC; type: functional; procedure, shortened: as §2
[8] = Cytotoxicity against human MT4 cells by MTT assay; type: cell-based; procedure, shortened: as §1
[9] = system: Human immunodeficiency virus 1; test: Antiviral activity against HIV1 LAI infected in human CEM-SS cells assessed as inhibition of viral replication by reverse transcriptase activity measurement; conditions: Human immunodeficiency virus 1, LAI

SMILES | IC50 [1] [µM] | CC50 [2] [µM] | CC50 [3] [µM] | Ratio CC50/IC50 [4] | Ratio CC50/IC50 [5] | IC50 [6] [µM] | Ratio CC50/IC50 [7] | CC50 [8] [µM] | IC50 [9] [µM]
Cc1csc(-c2nc(COc3c4cc(CC(=O)[O-])cc3Cc3cc(CC(=O)[O-])cc(c3O)Cc3cc(CC(=O)[O-])cc(c3OCc3csc(-c5nc(C)cs5)n3)Cc3cc(CC(=O)[O-])cc(c3O)C4)cs2)n1.[Na+].[Na+].[Na+].[Na+] | 16.5 | > 1000 | 230 | >36 | >60 | 27.7 | 8.3 | > 1000 | 28
Cc1csc(-c2nc(COc3c4cc(CP(=O)([O-])O)cc3Cc3cc(CP(=O)([O-])O)cc(c3O)Cc3cc(CP(=O)([O-])O)cc(c3OCc3csc(-c5nc(C)cs5)n3)Cc3cc(CP(=O)([O-])O)cc(c3O)C4)cs2)n1.[Na+].[Na+].[Na+].[Na+] | 14 | > 100 | 92 | >6 | >7 | 57 | >1.7 | > 100 | 15
O=P([O-])(O)Cc1cc2c(O)c(c1)Cc1cc(CP(=O)([O-])O)cc(c1O)Cc1cc(CP(=O)([O-])O)cc(c1O)Cc1cc(CP(=O)([O-])O)cc(c1O)C2.[Na+].[Na+].[Na+].[Na+] | > 100 | > 100 | 78 |  |  | 70 | >1 | > 100 | > 100
O=S(=O)([O-])c1cc2c(O)c(c1)Cc1cc(S(=O)(=O)[O-])cc(c1O)Cc1cc(S(=O)(=O)[O-])cc(c1O)Cc1cc(S(=O)(=O)[O-])cc(c1O)C2.[Na+].[Na+].[Na+].[Na+] | 38 | > 100 | > 100 | >1.2 | >2.6 | 45 | >2 | > 100 | 86
Cc1nc(-c2nc(COc3c4cc(CC(=O)[O-])cc3Cc3cc(CC(=O)[O-])cc(c3O)Cc3cc(CC(=O)[O-])cc(c3OCc3nc(-c5nc(C)c(C(=O)[O-])s5)sc3C(=O)[O-])Cc3cc(CC(=O)[O-])cc(c3O)C4)c(C(=O)[O-])s2)sc1C(=O)[O-].[Na+].[Na+].[Na+].[Na+].[Na+].[Na+].[Na+].[Na+] | 14 | > 100 | 37 | >26 | >7 | > 37 | <1 | > 100 | 5.3
Cc1cn([C@H]2C[C@H](N=[N+]=[N-])[C@@H](CO)O2)c(=O)[nH]c1=O [ZIDOVUDINE] |  | > 100 | 75 |  |  | 0.0077 |  | > 100 | 0.0051
O=C([O-])Cc1cc2c(O)c(c1)Cc1cc(CC(=O)[O-])cc(c1O)Cc1cc(CC(=O)[O-])cc(c1O)Cc1cc(CC(=O)[O-])cc(c1O)C2.[Na+].[Na+].[Na+].[Na+] | 44 | > 100 | 100 | >1.2 | >2.3 | 9.5 | 10.5 | > 100 | 81
